Measurements as given in ChEMBL document CHEMBL1132592, “Synthesis of novel 2-benzothiopyran and 3-benzothiepin derivatives and their stimulatory effect on bone formation” (J Med Chem, 1999).

Columns and labels:
[1] = target: T1, Alkaline phosphatase, tissue-nonspecific isozyme (Rattus norvegicus) (UniProt P08289); experiment: Effect of 10E-7 M compound on alkaline phosphatase activity compared to control in culture of rat bone marrow stromal cells
T1 sequence (whole entry): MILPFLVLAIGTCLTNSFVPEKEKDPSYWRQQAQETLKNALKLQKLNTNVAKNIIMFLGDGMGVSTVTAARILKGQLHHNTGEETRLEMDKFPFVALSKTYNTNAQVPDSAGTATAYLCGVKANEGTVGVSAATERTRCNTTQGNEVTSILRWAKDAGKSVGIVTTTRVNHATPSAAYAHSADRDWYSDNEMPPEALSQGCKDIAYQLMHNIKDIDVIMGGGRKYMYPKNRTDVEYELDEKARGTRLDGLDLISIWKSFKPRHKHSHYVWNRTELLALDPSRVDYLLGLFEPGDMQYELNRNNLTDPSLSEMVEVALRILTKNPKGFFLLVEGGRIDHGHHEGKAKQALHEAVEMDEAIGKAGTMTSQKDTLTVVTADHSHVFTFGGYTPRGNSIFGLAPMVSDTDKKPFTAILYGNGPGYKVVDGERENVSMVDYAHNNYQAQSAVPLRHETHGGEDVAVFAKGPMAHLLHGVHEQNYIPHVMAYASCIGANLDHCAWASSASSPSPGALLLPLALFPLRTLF
Summary of the method: (§1)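 Rat femoral marrow stromal cells subcultured at 4 × 10^4 cells/well in α-MEM with 15% FBS, ascorbate, 10 mM β-glycerophosphate and 10^-7 M dexamethasone. Compound added day 1 to day 10-14, medium refreshed every other day. Lysate ALP (Lowry method) given as fold of control; n = 5–10; Student's t-test.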

[2] = target: T1, Alkaline phosphatase, tissue-nonspecific isozyme (Rattus norvegicus); experiment: Effect on alkaline phosphatase activity compared to control in culture of rat bone marrow stromal cells, 10E-5 M concentration; assay type: tissue-based; summary of the method: as §1
[3] = target: T1, Alkaline phosphatase, tissue-nonspecific isozyme (Rattus norvegicus); experiment: Effect of 10E-7 M compound on alkaline phosphatase activity in culture of rat bone marrow stromal cells
Summary of the method: (§2)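 Femoral marrow stromal cells from 7-week-old male Sprague-Dawley rats. Primary culture 1 week in α-MEM (10 mM HEPES pH 7.0, 15% FBS, 2 mM glutamine, 50 μg/mL ascorbate, 10 mM β-glycerophosphate, 10^-7 M dexamethasone), 37 °C, 5% CO2. Subcultured at 4 × 10^4 cells/well; compound (10 mM stock in EtOH-DMSO 1:1 or DMF) from day 1 to day 10-14, medium changed every other day. Lysate ALP (Lowry method) in nmol/min/well; mean ± SE, n = 5–10.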

[4] = target: T1, Alkaline phosphatase, tissue-nonspecific isozyme (Rattus norvegicus); experiment: Effect of 10E-5 M compound on alkaline phosphatase activity in culture of rat bone marrow stromal cells; assay type: tissue-based; summary of the method: as §2
[5] = target: T2, Alkaline phosphatase, tissue-nonspecific isozyme (Mus musculus) (UniProt P09242); experiment: Alkaline phosphatase stimulatory activity of 10E-5 M compound in culture of MC3T3-E1 in absence of BMP
T2 sequence (whole entry): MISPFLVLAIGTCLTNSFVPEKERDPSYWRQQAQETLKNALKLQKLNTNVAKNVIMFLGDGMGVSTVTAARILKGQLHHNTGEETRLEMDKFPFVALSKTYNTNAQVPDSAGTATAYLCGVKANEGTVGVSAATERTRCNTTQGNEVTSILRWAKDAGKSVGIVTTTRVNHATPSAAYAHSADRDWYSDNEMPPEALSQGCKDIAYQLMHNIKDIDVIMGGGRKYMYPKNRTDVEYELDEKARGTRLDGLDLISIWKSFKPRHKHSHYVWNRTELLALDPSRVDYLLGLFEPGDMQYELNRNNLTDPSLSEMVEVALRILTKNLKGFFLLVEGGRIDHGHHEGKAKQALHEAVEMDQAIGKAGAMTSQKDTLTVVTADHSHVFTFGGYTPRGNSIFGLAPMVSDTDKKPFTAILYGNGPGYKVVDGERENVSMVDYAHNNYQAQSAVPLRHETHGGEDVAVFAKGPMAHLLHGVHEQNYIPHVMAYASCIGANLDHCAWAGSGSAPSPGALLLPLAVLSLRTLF
Summary of the method: (§3)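 Mouse osteoblastic MC3T3-E1 cells, 3000 cells/well, grown 3 days in α-MEM with 10% FBS, then switched to α-MEM with 1% FBS plus compound, with or without recombinant Xenopus BMP-4/7 heterodimer (3 ng/mL), for 3 more days. ALP in lysate supernatant read as absorbance at 405 nm; mean ± SE, n = 6; Dunnett's test vs matching control.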

[6] = target: T2, Alkaline phosphatase, tissue-nonspecific isozyme (Mus musculus); experiment: Alkaline phosphatase stimulatory activity of 10E-5 M compound in culture of MC3T3-E1 in presence of 3 ng/mL of BMP; summary of the method: as §3
[7] = target: T2, Alkaline phosphatase, tissue-nonspecific isozyme (Mus musculus); experiment: Alkaline phosphatase stimulatory activity of 10E-6 M compound in culture of MC3T3-E1 in presence of 3 ng/mL of BMP; summary of the method: as §3
[8] = target: T1, Alkaline phosphatase, tissue-nonspecific isozyme (Rattus norvegicus); experiment: Effect of 10E-6 M compound on alkaline phosphatase activity in culture of rat bone marrow stromal cells; summary of the method: as §2
[9] = target: T2, Alkaline phosphatase, tissue-nonspecific isozyme (Mus musculus); experiment: Alkaline phosphatase stimulatory activity of 10E-6 M compound in culture of MC3T3-E1 in absence of BMP; summary of the method: as §3

Row | SMILES | ALP activity [2] | other results
1 | COP(=O)(OC)c1ccc(NC(=O)C2SCC(=O)c3cc(C4CCCCC4)ccc32)cc1 (stereo not given) |  | ALP activity [1]: 1.5
2 | CCOP(=O)(Cc1ccc(NC(=O)[C@H]2Cc3cc4c(cc3C(=O)[C@H](CC)S2)OCO4)cc1)OCC | 4.6 | 
3 | CCOP(=O)(Cc1ccc(NC(=O)[C@H]2Cc3cc(OC)c(OC)cc3C(=O)[C@H](C(C)C)S2)cc1)OCC | 1.4 | 
4 | CCOP(=O)(Cc1ccc(NC(=O)[C@H]2Cc3ccc(C)cc3C(=O)[C@H](C)S2)cc1)OCC | 1.7 | 
5 | CCOP(=O)(Cc1ccc(NC(=O)C2Cc3cc4c(cc3C(=O)C(C)S2)OCO4)cc1)OCC (racemic) |  | ALP activity [3]: 185; ALP activity [4]: 1210; ALP activity [5]: 0.178; ALP activity [6]: 0.221; ALP activity [7]: 0.162; ALP activity [8]: 411; ALP activity [9]: 0.133
6 | CCOP(=O)(Cc1ccc(NC(=O)[C@H]2Cc3cc4c(cc3C(=O)CS2)OCO4)cc1)OCC | 2.9 | 
7 | CCOP(=O)(Cc1ccc(NC(=O)[C@@H]2Cc3cc4c(cc3C(=O)[C@@H](C)S2)OCO4)cc1)OCC |  | ALP activity [3]: 166; ALP activity [4]: 566; ALP activity [5]: 0.115; ALP activity [6]: 0.131; ALP activity [8]: 160
8 | CCOP(=O)(Cc1ccc(NC(=O)[C@@H]2Cc3cc(OC)c(OC)cc3C(=O)CS2)cc1)OCC |  | ALP activity [4]: 770; ALP activity [5]: 0.12; ALP activity [6]: 0.131
9 | COc1cc2c(cc1OC)[C@H](C(=O)Nc1ccc(Cl)cc1)SCC2=O | 1.3 | 
10 | CCOP(=O)(Cc1ccccc1NC(=O)[C@H]1Cc2cc3c(cc2C(=O)[C@H](C)S1)OCO3)OCC | 1.1 | 
11 | Cc1ccc(NC(=O)[C@@H]2SCC(=O)c3cc(C4CCCCC4)ccc32)cc1 | 1.7 | 
12 | CCCOP(=O)(OCCC)c1ccc(NC(=O)C2SCC(=O)c3cc(C4CCCCC4)ccc32)cc1 (stereo not given) |  | ALP activity [1]: 1.5
13 | COc1cc2c(cc1OC)C(=O)CS[C@@H](C(=O)Nc1ccc(CP3(=O)OCC(C)CO3)cc1)C2 (stereo not given in full) | 2.7 | 
14 | CCOP(=O)(CCc1ccc(NC(=O)C2SCC(=O)c3cc(C4CCCCC4)ccc32)cc1)OCC (stereo not given) |  | ALP activity [1]: 1.5
15 | CCOP(=O)(Cc1ccc(NC(=O)[C@@H]2SCC(=O)c3cc4c(cc32)OCO4)cc1)OCC | 1.2 | 
16 | CCCCOP(=O)(Cc1ccc(NC(=O)C2SCC(=O)c3cc(C4CCCCC4)ccc32)cc1)OCCCC (stereo not given) |  | ALP activity [1]: 1.7
17 | CCOP(=O)(Cc1ccc(NC(=O)[C@@H]2S[C@@H](C)C(=O)c3cc4c(cc32)OCO4)cc1)OCC | 1.2 | 
18 | CCOP(=O)(Cc1ccc(NC(=O)[C@H]2Cc3ccc(Cl)cc3C(=O)CS2)cc1)OCC | 1.1 | 
19 | CCOP(=O)(Cc1ccc(NC(=O)C2Cc3cc(OC)c(OC)cc3C(=O)CS2)cc1)OCC (racemic) |  | ALP activity [4]: 1910; ALP activity [5]: 0.143; ALP activity [6]: 0.169
20 | CCOP(=O)(Cc1ccc(NC(=O)[C@H]2Cc3ccc(C)cc3C(=O)CS2)cc1)OCC | 1.1 | 
21 | CCOP(=O)(CCNC(=O)[C@H]1Cc2cc3c(cc2C(=O)[C@H](C)S1)OCO3)OCC | 1.1 | 
22 | CCOP(=O)(Cc1ccc(NC(=O)[C@H]2Cc3ccc(C)cc3C(=O)[C@H](c3ccccc3)S2)cc1)OCC | 1.2 | 
23 | CCOP(=O)(CCc1ccc(NC(=O)[C@H]2Cc3cc4c(cc3C(=O)[C@H](C)S2)OCO4)cc1)OCC | 1.9 | 
24 | CCOP(=O)(Cc1ccc(NC(=O)[C@H]2Cc3cc4c(cc3C(=O)[C@H](C(C)C)S2)OCO4)cc1)OCC | 3.3 | 
25 | Cc1cc2c(cc1C)[C@H](C(=O)Nc1cnccn1)SCC2=O | 1.3 | 
26 | CCOP(=O)(OCC)c1ccc(NC(=O)C2SCC(=O)c3cc(C4CCCCC4)ccc32)cc1 (stereo not given) |  | ALP activity [1]: 1.6
27 | CCOP(=O)(Cc1ccc(NC(=O)[C@@H]2SCC(=O)c3cc(-c4ccc(Cl)cc4)ccc32)cc1)OCC | 1.7 | 
28 | CCOP(=O)(Cc1ccc(NC(=O)[C@@H]2SCC(=O)c3cc(C4CCCCC4)ccc32)cc1)OCC | 2.4 | 

Row | SMILES | ALP activity [2] | other results
29 | CCOP(=O)(Cc1ccc(NC(=O)[C@H]2Cc3cc(OC)c(OC)cc3C(=O)CS2)cc1)OCC |  | ALP activity [5]: 0.164; ALP activity [6]: 0.199
30 | COP(=O)(Cc1ccc(NC(=O)C2SCC(=O)c3cc(C4CCCCC4)ccc32)cc1)OC (stereo not given) |  | ALP activity [1]: 1.7
31 | COc1cc2c(cc1OC)C(=O)CS[C@@H](C(=O)Nc1ccc(CP3(=O)OCCCCO3)cc1)C2 | 2.8 | 
32 | CCOP(=O)(Cc1ccc(NC(=O)[C@H]2Cc3ccccc3C(=O)CS2)cc1)OCC | 1.5 | 
33 | CC(C)Oc1ccc2c(=O)c(-c3ccccc3)coc2c1 | 1.6 | 
34 | CCOc1ccc(OCC)c(NC(=O)[C@@H]2SCC(=O)c3cc(C4CCCCC4)ccc32)c1 | 2.3 | 
35 | CCOP(=O)(Cc1ccccc1NC(=O)C1SCC(=O)c2cc(C3CCCCC3)ccc21)OCC (stereo not given) |  | ALP activity [1]: 1.5
36 | CCOP(=O)(Cc1ccc(NC(=O)[C@@H]2SCC(=O)c3cc(CC4CCCCC4)ccc32)cc1)OCC | 2 | 
37 | CCOP(=O)(OCC)c1ccc(NC(=O)[C@@H]2SCC(=O)c3cc4c(cc32)CCC4)cc1 | 1.1 | 
38 | C[C@@H]1S[C@@H](C(=O)Nc2nc(-c3ccccc3)cs2)c2cc3c(cc2C1=O)OCO3 | 1.3 | 
39 | CCOP(=O)(OCC)c1ccc(NC(=O)[C@H]2Cc3cc(OC)c(OC)cc3C(=O)CS2)cc1 | 2.6 | 
40 | CCOP(=O)(Cc1ccc(NC(=O)[C@H]2Cc3cc4c(cc3C(=O)CS2)OCCO4)cc1)OCC | 1.2 | 
41 | CC(C)OP(=O)(Cc1ccc(NC(=O)[C@H]2Cc3cc4c(cc3C(=O)[C@H](C)S2)OCO4)cc1)OC(C)C | 3.9 | 
42 | CCOP(=O)(OCC)c1ccc(NC(=O)[C@H]2Cc3cc4c(cc3C(=O)[C@H](C)S2)OCO4)cc1 | 1.8 | 
43 | CCOP(=O)(Cc1ccc(NC(=O)[C@@H]2SCC(=O)c3cc(OC)c(OC)cc32)cc1)OCC | 2.5 | 
44 | CCOP(=O)(Cc1cccc(NC(=O)[C@H]2Cc3cc4c(cc3C(=O)[C@H](C)S2)OCO4)c1)OCC | 1.8 | 
45 | O=C1CS[C@@H](C(=O)Nc2ccc(Cl)cc2)c2cc3c(cc21)CCC3 | 1.3 | 
46 | Cc1cc2c(cc1C)[C@H](C(=O)Nc1cccnc1)SCC2=O | 1.3 | 
47 | CCOP(=O)(OCC)c1ccc(NC(=O)[C@H]2Cc3cc(C)c(C)cc3C(=O)CS2)cc1 | 2.2 | 
48 | CCOP(=O)(Cc1ccc(NC(=O)[C@H]2Cc3cc(OC)c(OC)cc3C(=O)[C@H](C)S2)cc1)OCC | 2.3 | 
49 | CC1COP(=O)(Cc2ccc(NC(=O)[C@H]3Cc4cc5c(cc4C(=O)[C@H](C)S3)OCO5)cc2)OC1 (stereo not given in full) | 3 | 
50 | CCOP(=O)(Cc1ccc(NC(=O)[C@@H]2SCC(=O)c3cc(C)c(C)cc32)cc1)OCC | 1.5 | 
51 | CCOP(=O)(OCC)c1ccc(NC(=O)[C@@H]2SCC(=O)c3cc(C)c(C)cc32)cc1 | 1.5 | 
52 | CCOP(=O)(Cc1ccc(NC(=O)[C@H]2Cc3cc(OC)c(OC)cc3C(=O)[C@H](CC)S2)cc1)OCC | 1.5 | 
53 | COP(=O)(Cc1ccc(NC(=O)[C@H]2Cc3cc4c(cc3C(=O)[C@H](C)S2)OCO4)cc1)OC | 7.2 | 
54 | CC(C)OP(=O)(Cc1ccc(NC(=O)C2SCC(=O)c3cc(C4CCCCC4)ccc32)cc1)OC(C)C (stereo not given) |  | ALP activity [1]: 2
55 | O=C1CS[C@@H](C(=O)Nc2ccc(Cl)cc2)c2ccc(C3CCCCC3)cc21 | 2 | 
